Active and inactive are the calls of the source. The calls are words filed in the database; no cut-off is given here.
Assays:
Homo sapiens [1] = species: Homo sapiens; assay: Inhibition of cathepsin (unknown origin) at >10 uM
[2] = target: T1, Proteasome Macropain subunit MB1 (Homo sapiens, UniProt P28074); assay: Inhibition of chymotrypsin-like activity of human 20S proteasome beta 5 subunit assessed as hydrolysis of succinyl-LLVY-AMC fluorogenic substrate measured for 1 hr by fluorometric analysis
T1 sequence (P28074 whole entry): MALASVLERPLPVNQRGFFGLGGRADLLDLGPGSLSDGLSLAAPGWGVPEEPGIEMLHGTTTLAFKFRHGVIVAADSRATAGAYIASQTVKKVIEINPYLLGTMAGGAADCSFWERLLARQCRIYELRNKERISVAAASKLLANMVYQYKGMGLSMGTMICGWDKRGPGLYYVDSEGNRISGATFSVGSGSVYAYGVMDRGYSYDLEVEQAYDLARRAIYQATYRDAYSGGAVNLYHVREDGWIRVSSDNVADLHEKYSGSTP
Outline: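 Purified human 20S proteasome (0.1 µg) incubated at 37 °C with 50 µM succinyl-LLVY-AMC (CT-L) or 20 µM Z-LLE-AMC (PGPH) and compound at 0.01–10 µM in 25 mM HEPES, 0.5 mM EDTA, 0.03% SDS. IC50 taken from inhibition curve; means of three experiments.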

Homo sapiens [3] = species: Homo sapiens; assay: Inhibition of calpain (unknown origin) at >10 uM
[4] = Cytotoxicity against ER-negative HEK293 cells after 48 hrs by MTT assay; assay type: cell-based; settings: human
Outline: (§1)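 HEK293 (DMEM) or HL-60 (IMDM) cells, each with 10% FBS plus penicillin/streptomycin, seeded 5×10^3 cells/well in duplicate. Exposed 48 h to compound at […]. MTT reduction read as 560/750 nm absorbance ratio after HCl/2-propanol extraction. CyT50 from inhibition curve; means of triplicate.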

HL-60 = assay: Cytotoxicity against […] human HL60 cells after 48 hrs by MTT assay; assay type: functional; settings: HL-60, 48 h; outline: as §1
[5] = target: T1, Proteasome Macropain subunit MB1; assay: Noncompetitive inhibition of chymotrypsin-like activity of human 20S proteasome beta 5 subunit assessed as hydrolysis of succinyl-LLVY-AMC fluorogenic substrate Lineweaver-Burk plot analysis
[6] = target: T2, Proteasome component C5 (Homo sapiens) (UniProt P20618); assay: Inhibition of biotin-labeled belactosin A binding to human 20S proteasome beta 1 subunit at 1 to 100 uM preincubated for 1 hr followed by biotin-labeled belactosin A treatment measured after 1 hr by Western blotting analysis
T2 sequence (whole entry): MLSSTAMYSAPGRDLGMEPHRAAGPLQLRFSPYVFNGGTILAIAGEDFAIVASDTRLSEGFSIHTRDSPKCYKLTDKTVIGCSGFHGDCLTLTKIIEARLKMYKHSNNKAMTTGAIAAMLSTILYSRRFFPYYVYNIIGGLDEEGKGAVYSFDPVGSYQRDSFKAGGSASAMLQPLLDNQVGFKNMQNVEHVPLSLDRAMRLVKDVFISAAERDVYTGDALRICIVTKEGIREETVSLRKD
Outline: (§2)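 Purified human 20S proteasomes preincubated with varying inhibitor concentrations 1 h at 37 °C, then biotin-belactosin A added at 1 μM for a further 1 h. Proteins separated by SDS-PAGE, blotted to PVDF, blocked with 5% skim milk; biotin-labeled subunits detected with streptavidin-HRP and ECL. MG132 used as control.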

[7] = target: Proteasome Macropain subunit (Homo sapiens) (UniProt P49721); assay: Inhibition of biotin-labeled belactosin A binding to human 20S proteasome beta 2 subunit at 1 to 100 uM preincubated for 1 hr followed by biotin-labeled belactosin A treatment measured after 1 hr by Western blotting analysis; outline: as §2
Proteasome Macropain subunit (Homo sapiens), sequence (P49721 whole entry): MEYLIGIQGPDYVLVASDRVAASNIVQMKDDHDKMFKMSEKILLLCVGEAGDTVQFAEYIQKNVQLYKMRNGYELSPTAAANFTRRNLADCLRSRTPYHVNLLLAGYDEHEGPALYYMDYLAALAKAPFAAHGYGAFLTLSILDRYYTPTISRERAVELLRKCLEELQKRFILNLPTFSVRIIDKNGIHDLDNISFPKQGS

HeLa [8] = assay: Induction of apoptosis in human HeLa cells assessed as PARP cleavage at 1 to 60 uM after 24 hrs by Western blotting analysis; assay type: functional, cell-based
Outline: (§3)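 HeLa cells seeded 4×10^5 cells/well, incubated 24 h with varying compound concentrations; PARP cleavage detected in lysates by Western blotting.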

HeLa [9] = assay: Induction of apoptosis in human HeLa cells assessed as PARP cleavage after 24 hrs by Western blotting analysis; assay type: functional, cell-based; outline: as §3
[10] = target: T2, Proteasome component C5 (Homo sapiens); assay: Inhibition of biotin-labeled belactosin A binding to human 20S proteasome beta 1 subunit preincubated for 1 hr followed by biotin-labeled belactosin A treatment measured after 1 hr by Western blotting analysis
Outline: (§4)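 Purified human 20S proteasome preincubated 1 h at 37 °C with varying compound levels, then biotin-belactosin A added to 1 µM for a further 1 h. Proteins separated by SDS-PAGE, blotted to PVDF, milk-blocked; biotin-labelled subunits detected with streptavidin-HRP and ECL.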

[11] = target: T2, Proteasome component C5 (Homo sapiens); assay: Inhibition of biotin-labeled belactosin A binding to human 20S proteasome beta 1 subunit at 10 uM preincubated for 1 hr followed by biotin-labeled belactosin A treatment measured after 1 hr by Western blotting analysis; outline: as §4
[12] = target: T3, Proteasome Macropain subunit MB1 (Homo sapiens) (UniProt P28074); assay: Inhibition of biotin-labeled belactosin A binding to human 20S proteasome beta 5 subunit at 100 uM preincubated for 1 hr followed by biotin-labeled belactosin A treatment measured after 1 hr by Western blotting analysis; outline: as §4
T3 sequence (whole entry): T1 sequence (P28074 whole entry)

[13] = target: T3, Proteasome Macropain subunit MB1 (Homo sapiens); assay: Inhibition of biotin-labeled belactosin A binding to human 20S proteasome beta 5 subunit at 1 to 100 uM preincubated for 1 hr followed by biotin-labeled belactosin A treatment measured after 1 hr by Western blotting analysis; outline: as §4
HeLa [14] = assay: Inhibition of proteasome in human HeLa cells assessed as accumulation of ubiquitinated proteins at 60 uM after 24 hrs by Western blotting analysis; assay type: cell-based
Outline: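 HeLa cells, 4×10^5 cells/well, treated 24 h with compound; vehicle control 0.25% DMSO. Lysed in Tris–HCl/2% SDS/glycerol buffer with protease and phosphatase inhibitors; 30 µg protein run on SDS-PAGE, PVDF blot probed with anti-ubiquitin (1:200), actin as loading reference, HRP secondary, ECL detection.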

## CCC(=C(c1ccc(OCCCN2CCCC2)cc1)c1ccc(OCCCN2CCCC2)cc1)c1ccccc1
Homo sapiens [1]
  inhibition: inactive
[2]
  IC50: > 10 µM
Homo sapiens [3]
  inhibition: inactive

## CC(C)(c1ccc(OCCN2CCCCCC2)cc1)c1ccc(OCCN2CCCCCC2)cc1
[2]
  IC50: 0.75 µM
[4]
  CC50 at 48 h: 7.61 µM
HL-60
  CC50: 17.6 µM

## CCCCCCC(CCCCCC)=C(c1ccc(OCCN2CCCCCC2)cc1)c1ccc(OCCN2CCCCCC2)cc1
[2]
  IC50: > 10 µM
[4]
  CC50 at 48 h: > 30 µM
HL-60
  CC50: > 30 µM

## c1cc(C2(c3ccc(OCCN4CCCCCC4)cc3)CCCCC2)ccc1OCCN1CCCCCC1
[2]
  IC50: 1.94 µM
[4]
  CC50 at 48 h: 17.5 µM
HL-60
  CC50: > 30 µM

## c1ccc(C(=C(c2ccc(OCCN3CCCCCC3)cc2)c2ccc(OCCN3CCCCCC3)cc2)c2ccccc2)cc1
[2]
  IC50: 1.18 µM
[5]
  Ki: 1.1 µM
[4]
  CC50 at 48 h: 23.2 µM
HL-60
  CC50: > 30 µM

## CCC(=C(c1ccc(OCCN(C)C)cc1)c1ccc(OCCN(C)C)cc1)c1ccccc1
Homo sapiens [1]
  inhibition: inactive
[2]
  IC50: 3.36 µM
Homo sapiens [3]
  inhibition: inactive

## c1cc(C(=C2CCCCC2)c2ccc(OCCN3CCCCCC3)cc2)ccc1OCCN1CCCCCC1
[2]
  IC50: 2.19 µM
[4]
  CC50 at 48 h: 12.5 µM
HL-60
  CC50: 11.7 µM

## CCC=C(c1ccc(OCCN2CCCCCC2)cc1)c1ccc(OCCN2CCCCCC2)cc1
[2]
  IC50: 1.46 µM
[4]
  CC50 at 48 h: 26.7 µM
HL-60
  CC50: 22.6 µM

## c1ccc(Cc2ccc(OCCN3CCCCCC3)cc2)cc1
[2]
  IC50: > 10 µM
[6]
  inhibition: Active
[7]
  inhibition: Active
HeLa [8]
  Activity: inactive
[4]
  CC50 at 48 h: 27 µM
HL-60
  CC50: > 30 µM

## CC(C)=C(c1ccc(OCCN2CCCCCC2)cc1)c1ccc(OCCN2CCCCCC2)cc1
[2]
  IC50: 1.66 µM
[4]
  CC50 at 48 h: 11.1 µM
HL-60
  CC50: 10.7 µM

## c1cc(C(=C2CCCC2)c2ccc(OCCN3CCCCCC3)cc2)ccc1OCCN1CCCCCC1
[2]
  IC50: 2.7 µM
[4]
  CC50 at 48 h: 26.2 µM
HL-60
  CC50: 20.1 µM

## CCC(CC)=C(c1ccc(OCCN2CCCCCC2)cc1)c1ccc(OCCN2CCCCCC2)cc1
[2]
  IC50: 1.57 µM
[4]
  CC50 at 48 h: 6.02 µM
HL-60
  CC50: 8.87 µM

## CCC(=C(c1ccc(OCCN2CCCC2)cc1)c1ccc(OCCN2CCCC2)cc1)c1ccccc1
Homo sapiens [1]
  inhibition: inactive
[2]
  IC50: 6.56 µM
Homo sapiens [3]
  inhibition: inactive

## CCCCC(CCCC)=C(c1ccc(OCCN2CCCCCC2)cc1)c1ccc(OCCN2CCCCCC2)cc1
[2]
  IC50: > 10 µM
[4]
  CC50 at 48 h: > 30 µM
HL-60
  CC50: 25.3 µM

## CC(c1ccc(OCCN2CCCCCC2)cc1)c1ccc(OCCN2CCCCCC2)cc1
[2]
  IC50: 0.8 µM
[4]
  CC50 at 48 h: 8.12 µM
HL-60
  CC50: 21.4 µM

## CCCCCC(CCCCC)=C(c1ccc(OCCN2CCCCCC2)cc1)c1ccc(OCCN2CCCCCC2)cc1
[2]
  IC50: > 10 µM
[4]
  CC50 at 48 h: 14.5 µM
HL-60
  CC50: > 30 µM

## c1cc(OCCN2CCCCCC2)ccc1Cc1ccc(OCCN2CCCCCC2)cc1
HeLa [9]
  Activity: Dose-dependent effect
[10]
  inhibition: Dose-dependent effect
[2]
  IC50: 0.67 µM
[11]
  inhibition: Active
[12]
  inhibition: Active
[13]
  inhibition: Active
[4]
  CC50 at 48 h: 10.9 µM
HeLa [14]
  inhibition: Active
HL-60
  CC50: 14.5 µM

## CCC(=C(c1ccc(OCCCN(C)C)cc1)c1ccc(OCCCN(C)C)cc1)c1ccccc1
Homo sapiens [1]
  inhibition: inactive
[2]
  IC50: > 10 µM
Homo sapiens [3]
  inhibition: inactive

## c1ccc(C(=C(c2ccc(OCCN3CCCCCC3)cc2)c2ccc(OCCN3CCCCCC3)cc2)C2CCCCC2)cc1
[2]
  IC50: > 10 µM
[4]
  CC50 at 48 h: > 30 µM
HL-60
  CC50: > 30 µM

## CCCC(=C(c1ccc(OCCN2CCCCCC2)cc1)c1ccc(OCCN2CCCCCC2)cc1)c1ccccc1
[2]
  IC50: 1.37 µM
[4]
  CC50 at 48 h: 26.8 µM
HL-60
  CC50: 4.3 µM

## CCC(=C(c1ccc(OCCN2CCOCC2)cc1)c1ccc(OCCN2CCOCC2)cc1)c1ccccc1
Homo sapiens [1]
  inhibition: inactive
[2]
  IC50: 7.19 µM
Homo sapiens [3]
  inhibition: inactive

## CC(=C(c1ccc(OCCN2CCCCCC2)cc1)c1ccc(OCCN2CCCCCC2)cc1)c1ccccc1
[2]
  IC50: 0.9 µM
[4]
  CC50 at 48 h: 18.9 µM
HL-60
  CC50: 6.87 µM

## CCCC(CCC)=C(c1ccc(OCCN2CCCCCC2)cc1)c1ccc(OCCN2CCCCCC2)cc1
[2]
  IC50: 3.38 µM
[4]
  CC50 at 48 h: > 30 µM
HL-60
  CC50: > 30 µM

## C=C(c1ccc(OCCN2CCCCCC2)cc1)c1ccc(OCCN2CCCCCC2)cc1
[2]
  IC50: 1.04 µM
[4]
  CC50 at 48 h: 9.8 µM
HL-60
  CC50: 10.7 µM

## CC(O)(c1ccc(OCCN2CCCCCC2)cc1)c1ccc(OCCN2CCCCCC2)cc1
[2]
  IC50: 1.66 µM
[4]
  CC50 at 48 h: 22.7 µM
HL-60
  CC50: 7.06 µM

## O=C(c1ccc(OCCN2CCCCCC2)cc1)c1ccc(OCCN2CCCCCC2)cc1
[2]
  IC50: 1.65 µM
[4]
  CC50 at 48 h: 13.9 µM
HL-60
  CC50: > 30 µM

## CCC(=C(c1ccc(OCCN2CCCCC2)cc1)c1ccc(OCCN2CCCCC2)cc1)c1ccccc1
Homo sapiens [1]
  inhibition: inactive
[2]
  IC50: > 10 µM
Homo sapiens [3]
  inhibition: inactive

## C(=C(c1ccc(OCCN2CCCCCC2)cc1)c1ccc(OCCN2CCCCCC2)cc1)c1ccccc1
[2]
  IC50: 0.58 µM
[5]
  Ki: 0.87 µM
[4]
  CC50 at 48 h: 6.06 µM
HL-60
  CC50: 9.73 µM

## CCC(=C(c1ccc(OCCN(CC)CC)cc1)c1ccc(OCCN(CC)CC)cc1)c1ccccc1
Homo sapiens [1]
  inhibition: inactive
[2]
  IC50: > 10 µM
Homo sapiens [3]
  inhibition: inactive

— ChEMBL document CHEMBL3098012, “A novel tamoxifen derivative, ridaifen-F, is a nonpeptidic small-molecule proteasome inhibitor” (Eur J Med Chem, 2014)
